Assays:
[1] = Inhibition of soybean 15-LOX assessed as reduction in conversion of linoleic acid to 13-hydroperoxylinoleic acid by spectrophotometric method; design: species or system Glycine max
Outline: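 Soybean lipoxygenase type 1-B (final 167 U/mL) with compound (DMSO stock diluted in 0.1 M phosphate buffer pH 8) and linoleic acid (134 mM in ethanol) at room temperature. Formation of 13-hydroperoxylinoleic acid followed spectrophotometrically at 234 nm.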

PC-12 [2] = test: Neuroprotection against H2O2-induced cell death in rat PC12 cells assessed as cell viability at 10 uM preincubated for 3 hrs followed by H2O2 stimulation measured after 2 hrs by MTT assay (reference value: 25.2 to 41.8%); format: functional; conditions: read-out: Activity
Cholinesterase = Cholinesterase (Equus caballus, UniProt P81908); test: Inhibition of equine serum BuChE using butyrylthiocholine iodide as substrate pretreated for 5 mins followed by substrate addition by Ellman's method
Chain of Cholinesterase (P81908 whole entry): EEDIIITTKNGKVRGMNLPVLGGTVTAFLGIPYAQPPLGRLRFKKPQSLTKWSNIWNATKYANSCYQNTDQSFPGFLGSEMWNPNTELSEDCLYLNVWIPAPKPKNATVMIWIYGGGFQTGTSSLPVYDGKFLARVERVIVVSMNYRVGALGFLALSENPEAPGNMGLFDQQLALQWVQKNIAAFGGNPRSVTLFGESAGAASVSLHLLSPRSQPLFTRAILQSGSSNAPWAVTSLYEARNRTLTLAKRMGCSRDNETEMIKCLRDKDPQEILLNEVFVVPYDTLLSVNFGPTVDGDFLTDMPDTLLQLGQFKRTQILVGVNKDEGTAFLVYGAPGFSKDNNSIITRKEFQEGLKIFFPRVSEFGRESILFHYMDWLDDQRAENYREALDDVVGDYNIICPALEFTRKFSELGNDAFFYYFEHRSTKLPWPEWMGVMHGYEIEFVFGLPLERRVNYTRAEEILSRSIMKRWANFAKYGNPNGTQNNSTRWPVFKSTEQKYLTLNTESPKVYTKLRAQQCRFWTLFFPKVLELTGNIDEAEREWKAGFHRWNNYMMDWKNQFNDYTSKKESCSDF
Outline: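 Ellman assay with horse serum BuChE (5 IU/mL) in 0.1 M phosphate buffer pH 8.0 with DTNB. Compound was preincubated with enzyme 5 min, then butyrylthiocholine iodide was added. Absorbance read at 412 nm. IC50 from a log concentration vs % inhibition curve; triplicate runs.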

Acetylcholinesterase = Acetylcholinesterase (Electrophorus electricus, UniProt O42275); test: Inhibition of electric eel AChE using acetylthiocholine iodide as substrate pretreated for 5 mins followed by substrate addition by Ellman's method
Chain of Acetylcholinesterase (O42275 whole entry): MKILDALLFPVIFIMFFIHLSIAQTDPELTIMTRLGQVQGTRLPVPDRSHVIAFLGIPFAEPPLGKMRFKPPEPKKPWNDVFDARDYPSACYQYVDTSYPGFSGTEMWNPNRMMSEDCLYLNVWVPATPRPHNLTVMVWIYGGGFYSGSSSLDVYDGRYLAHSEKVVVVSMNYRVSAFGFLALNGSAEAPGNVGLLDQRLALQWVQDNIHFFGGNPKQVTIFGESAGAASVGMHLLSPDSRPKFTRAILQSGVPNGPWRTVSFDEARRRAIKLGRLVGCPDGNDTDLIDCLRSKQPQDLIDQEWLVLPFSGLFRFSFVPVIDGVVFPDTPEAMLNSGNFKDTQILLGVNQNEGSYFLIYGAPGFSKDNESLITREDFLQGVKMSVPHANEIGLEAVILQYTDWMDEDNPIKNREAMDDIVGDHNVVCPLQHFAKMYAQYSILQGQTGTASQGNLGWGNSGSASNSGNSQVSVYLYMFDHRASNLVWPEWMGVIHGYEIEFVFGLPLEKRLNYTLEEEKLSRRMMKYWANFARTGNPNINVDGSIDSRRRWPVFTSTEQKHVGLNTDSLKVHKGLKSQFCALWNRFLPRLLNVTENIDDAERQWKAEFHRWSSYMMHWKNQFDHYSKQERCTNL

PC-12 [3] = test: Neuroprotection against H2O2-induced cell death in rat PC12 cells assessed as cell viability at 5 uM preincubated for 3 hrs followed by H2O2 stimulation measured after 2 hrs by MTT assay (reference value: 25.2 to 41.8%); format: functional; conditions: read-out: Activity
PC-12 [4] = test: Neuroprotection against H2O2-induced cell death in rat PC12 cells assessed as increase in cell viability preincubated for 3 hrs followed by H2O2 stimulation measured after 2 hrs by MTT assay; format: functional, cell-based
PC-12 [5] = test: Neuroprotection against H2O2-induced cell death in rat PC12 cells assessed as cell viability at 20 uM preincubated for 3 hrs followed by H2O2 stimulation measured after 2 hrs by MTT assay (reference value: 25.2 to 41.8%); format: functional; conditions: read-out: Activity
PC-12 [6] = test: Neuroprotection against H2O2-induced cell death in rat PC12 cells assessed as cell viability at 50 uM preincubated for 3 hrs followed by H2O2 stimulation measured after 2 hrs by MTT assay (reference value: 25.2 to 41.8%); format: functional; conditions: read-out: Activity
PC-12 [7] = test: Neuroprotection against H2O2-induced cell death in rat PC12 cells assessed as cell viability at 1 uM preincubated for 3 hrs followed by H2O2 stimulation measured after 2 hrs by MTT assay (reference value: 25.2 to 41.8%); format: functional; conditions: read-out: Activity
PC-12 [8] = test: Neuroprotection against H2O2-induced cell death in rat PC12 cells assessed as cell viability at 0.1 uM preincubated for 3 hrs followed by H2O2 stimulation measured after 2 hrs by MTT assay (reference value: 25.2 to 41.8%); format: functional; conditions: read-out: Activity
[9] = biological target: Amyloid-beta precursor protein (Homo sapiens) (UniProt P05067); test: Inhibition of amyloid beta (1 to 42) (unknown origin) self-induced aggregation at 100 uM incubated for 48 hrs by thioflavin-T fluorescence assay relative to control
Chain of Amyloid-beta precursor protein (Homo sapiens) (P05067 whole entry): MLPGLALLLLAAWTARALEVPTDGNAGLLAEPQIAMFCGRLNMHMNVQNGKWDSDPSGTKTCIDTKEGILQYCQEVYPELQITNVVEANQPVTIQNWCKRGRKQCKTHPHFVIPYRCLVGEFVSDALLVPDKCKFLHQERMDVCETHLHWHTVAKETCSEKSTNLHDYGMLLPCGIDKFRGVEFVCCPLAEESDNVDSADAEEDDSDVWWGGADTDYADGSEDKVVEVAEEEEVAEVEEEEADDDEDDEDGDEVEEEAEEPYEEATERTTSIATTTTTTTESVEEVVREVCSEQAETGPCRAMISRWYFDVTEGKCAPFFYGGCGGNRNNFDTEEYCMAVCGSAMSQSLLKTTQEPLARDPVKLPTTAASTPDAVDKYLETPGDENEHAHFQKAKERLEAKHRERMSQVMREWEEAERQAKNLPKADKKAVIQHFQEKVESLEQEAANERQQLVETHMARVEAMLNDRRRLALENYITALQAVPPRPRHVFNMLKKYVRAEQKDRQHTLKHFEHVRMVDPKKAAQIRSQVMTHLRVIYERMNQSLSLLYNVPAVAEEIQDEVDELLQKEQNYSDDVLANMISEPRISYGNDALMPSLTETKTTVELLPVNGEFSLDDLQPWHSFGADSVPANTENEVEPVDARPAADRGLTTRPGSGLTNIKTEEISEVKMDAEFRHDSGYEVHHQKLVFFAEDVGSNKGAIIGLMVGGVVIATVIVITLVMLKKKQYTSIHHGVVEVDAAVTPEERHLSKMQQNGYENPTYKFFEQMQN

| SMILES | IC50 [1] | viability at 10 µM (PC-12 [2]) | IC50 (Cholinesterase) | IC50 (Acetylcholinesterase) | viability at 5 µM (PC-12 [3]) | Activity (PC-12 [4]) | viability at 20 µM (PC-12 [5]) | viability at 50 µM (PC-12 [6]) | viability at 1 µM (PC-12 [7]) | viability at 0.1 µM (PC-12 [8]) | inhibition [9] |
| --- | --- | --- | --- | --- | --- | --- | --- | --- | --- | --- | --- |
| O=C(CCCCC1CCSS1)NCc1cn(CCCOc2ccc3cc(-c4ccc(Cl)c(Cl)c4)c(=O)oc3c2)nn1 (stereo unspecified) | > 100 µM | 49.6% | 73.5 µM | > 100 µM | 44.7% | Dose-dependent effect | 51.2% | 54.8% | 42.4% | 38.1% |  |
| CC(=O)c1cc2ccc(OCCCn3cc(CNC(=O)CCCCC4CCSS4)nn3)cc2oc1=O (stereo unspecified) | > 100 µM | 38% | > 100 µM | 54.6 µM | 37.5% | Dose-dependent effect | 39.8% | 40.7% | 35.5% | 34.6% |  |
| COc1ccc(-c2cc3ccc(OCCCCn4cc(CNC(=O)CCCCC5CCSS5)nn4)cc3oc2=O)cc1OC (stereo unspecified) | > 100 µM | 64% | > 100 µM | > 100 µM | 57.2% | Dose-dependent effect | 68.4% | 71.9% | 53% | 40.7% |  |
| O=C(CCCCC1CCSS1)NCc1cn(CCCCCOc2ccc3cc(-c4ccc(Cl)c(Cl)c4)c(=O)oc3c2)nn1 (stereo unspecified) | > 100 µM | 59.4% | 7.8 µM | > 100 µM | 54.8% | Dose-dependent effect | 65.5% | 66.2% | 50.6% | 39.7% |  |
| COc1ccc(-c2cc3ccc(OCCCCCn4cc(CNC(=O)CCCCC5CCSS5)nn4)cc3oc2=O)cc1 (stereo unspecified) | > 100 µM | 45.5% | > 100 µM | > 100 µM | 41% | Dose-dependent effect | 49% | 52.8% | 37.1% | 34.5% |  |
| O=C(CCCCC1CCSS1)NCc1cn(CCCCOc2ccc3ccc(=O)oc3c2)nn1 (stereo unspecified) | > 100 µM | 65.1% | > 100 µM | 65.5 µM | 52.8% | Dose-dependent effect | 69.8% | 75.8% | 45.9% | 40.5% |  |
| Cc1cc(=O)oc2cc(OCCCCCn3cc(CNC(=O)CCCCC4CCSS4)nn3)ccc12 (stereo unspecified) | > 100 µM | 66.3% | > 100 µM | > 100 µM | 61% | Dose-dependent effect | 70.3% | 73.7% | 56.5% | 45.6% |  |
| O=C(CCCCC1CCSS1)NCc1cn(CCCOc2ccc3cc(C(=O)O)c(=O)oc3c2)nn1 (stereo unspecified) | > 100 µM | 59.9% | > 100 µM | > 100 µM | 57% | Dose-dependent effect | 66.8% | 73.5% | 52.1% | 43.4% |  |
| CCOC(=O)c1cc2ccc(OCCCCCn3cc(CNC(=O)CCCCC4CCSS4)nn3)cc2oc1=O (stereo unspecified) | > 100 µM | 38.3% | > 100 µM | 59.7 µM | 36.4% | Dose-dependent effect | 39.5% | 40.7% | 35.1% | 34.4% |  |
| COc1ccc(-c2cc3ccc(OCCCn4cc(CNC(=O)CCCCC5CCSS5)nn4)cc3oc2=O)cc1 (stereo unspecified) | > 100 µM | 57.6% | > 100 µM | 40.2 µM | 52.8% | Dose-dependent effect | 62% | 65.7% | 47.4% | 42% |  |
| O=C(CCCCC1CCSS1)NCc1cn(CCCCOc2ccc3cc(-c4ccc(Cl)cc4)c(=O)oc3c2)nn1 (stereo unspecified) | > 100 µM | 61.8% | 52 µM | > 100 µM | 52% | Dose-dependent effect | 68.4% | 74.9% | 46.2% | 38.8% |  |
| O=C(CCCCC1CCSS1)NCc1cn(CCCOc2ccc3cc(-c4ccc(Br)cc4)c(=O)oc3c2)nn1 (stereo unspecified) | > 100 µM | 63.3% | > 100 µM | 46.5 µM | 57.3% | Dose-dependent effect | 69.1% | 74.7% | 42.8% | 39.5% |  |
| CO[C@H]1/C=C/O[C@@]2(C)Oc3c(C)c(O)c4c(O)c(c(/C=N/N5CCN(C)CC5)c(O)c4c3C2=O)NC(=O)/C(C)=C\C=C\[C@H](C)[C@H](O)[C@@H](C)[C@@H](O)[C@@H](C)[C@H](OC(C)=O)[C@@H]1C |  |  |  |  |  |  |  |  |  |  | 27.5% |

From ChEMBL document CHEMBL4152262, “Design, synthesis and evaluation of novel multi-target-directed ligands for treatment of Alzheimer's disease based on coumarin and lipoic acid scaffolds” (Eur J Med Chem, 2018)
